The nature of assay [1]: inhibitors of TNFa-induced NFkB p65 translocation, primary screen, imaging, HUVEC, MLSMR starter and 10KST1 sets (AID 438;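 active = inhibition above 20% together with a positive visual image hit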;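 also: compound added about 3h40 before a 20 min TNFalpha stimulation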;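 as to inhibition: signal is the nuclear over cytoplasmic p65 intensity ratio per well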). Particulars: HUVEC TNFa-induced p65 nuclear translocation; cell count: measured here: nuclei count (cytotoxicity indicator), at 2.08 µM; inhibition: at 2 µM, stronger effect = higher value, 0% TNFa-plus-vehicle, 100% no-TNFa wells.
Assay [2] in a line: reduction of polyQ htt aggregates in cells – imaging, exon1htt(103Q)mCFP cells, high-content imaging, primary screen (AID 483;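 active = visual image review flags a hit and inhibition of aggregation exceeds 20%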;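 also: compound exposure lasted 3 days before fixation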;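 as to nuclei count: percent of the per-plate median nuclei count of sample wells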). Particulars: exon1htt(103Q)mCFP cell line, aggregate imaging, at 2 µM; inhibition of aggregation: stronger effect = higher value; nuclei count: measured here: cell count, toxicity.
Assay [3] is described as follows: endothelial E-selectin expression blockers – imaging, HUVEC, immunofluorescence, MLSMR starter and 10KST1 sets, primary screen (AID 487;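 active = visually confirmed hit in the image check and inhibition above 20%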;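 as to inhibition: signal is fraction of cell area covered by stained E-selectin grains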;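 as to nuclei count: 100% = median nuclei count of all wells on the same plate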). The following applies: HUVEC TNFalpha-induced E-selectin immunofluorescence imaging, at 2 µM; inhibition: stronger effect = higher value; nuclei count: measured here: cell number, toxicity.
Assay [4] deals with Voltage-gated potassium channel subunit beta-2 (Rattus norvegicus) (UniProt P62483). As to the kind of experiment: inhibitors of rat Kvbeta2 reductase activity – biochemical, NADPH fluorescence, primary screen (AID 622;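 active = fluorescence slope higher than the sample average by over 3 SD, cut at about -0.22 in these data, passing the limit was not always enough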;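 also: slope of raw intensity against log time taken from 70 to 1610 s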). Particulars: recombinant KvBeta, 4-cyanobenzaldehyde reduction, at 10 µM, stronger effect = higher value.
Assay [5] shares this target. The assay is described as follows: enhancers of rat Kvbeta2 NADPH turnover – biochemical, NADPH fluorescence, primary screen (AID 623).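 Also: fluorescence intensity change per second fitted from 20 to 320 s.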 The following applies: Recombinant KvBeta, NADPH fluorescence decrease slope, 10 min; at 10 µM; stronger effect = lower value.
The target of assay [6] is Muscarinic acetylcholine receptor M4 (Homo sapiens) (UniProt P08173). The assay is described as follows: M4-linked GIRK flux change, two-sided – cell-based, HEK293 M4/GIRK, thallium flux, BTC-AM, M4 allosteric agonist project, primary screen (AID 625;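 active = fluorescence slope after compound addition differing from the mean of all tested samples at 99.7% confidence, mostly higher but some lower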;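 also: thallium influx through GIRK channels coupled to M4 in HEK293 cells with BTC-AM dye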). Particulars: at 10 µM, actives lie on both sides. Summed up:
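Material – HEK293 cells with M4 receptor and GIRK channels · Buffer or medium – pH 7.3 thallium assay buffer · Doses – one dose, 10 µM final · Timing – cells overnight at 37 °C, BTC-AM loading 1 h, reads 2 min total · Measured by – kinetic fluorescence with BTC-AM dye · Controls – carbachol and DMSO controls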

The nature of assay [7]: blockers of RIG-like receptor reporter activation – cell-based, Sendai virus stimulus, luciferase, 10K MLSCN set, TLR/RLR signaling modifier project, primary screen (AID 602276;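 active = inhibition at or above 50% at 10 µM; inactive = inhibition below 50%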;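 also: firefly luciferase from ISG56 promoter only with Renilla not read in this screen; 0% = Sendai virus plus DMSO and 100% = medium plus DMSO without virus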). Particulars: HEK293 RL24 IRF3 luciferase reporter, at 10 µM, stronger effect = higher value. On the technique in general: Reporter assays use an easily measured gene product as a stand-in for the process of interest.

Assay [8] can be described thus: TLR3 IRF3 reporter activation blockers – cell-based, poly I:C stimulus, luciferase, 10K MLSCN set, primary screen (AID 602277;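 active = inhibition of the reporter signal at or above 50%; inactive = inhibition below 50%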). Particulars: HEK293-TLR3 RL24 IRF3 luciferase reporter, at 10 µM, stronger effect = higher value.

The results in this text go back to PubChem BioAssay.

The source made the active and inactive calls.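 The calls were made as follows, unless noted: active = NADPH fluorescence slope more negative than the mean of all samples by about 3 SD, 99.7% confidence; inactive = the rest.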

The inhibition is the change of the read-out against control, counted positive when it falls.

Muscarinic acetylcholine receptor M4 (Homo sapiens), sequence (P08173 whole entry, looked up): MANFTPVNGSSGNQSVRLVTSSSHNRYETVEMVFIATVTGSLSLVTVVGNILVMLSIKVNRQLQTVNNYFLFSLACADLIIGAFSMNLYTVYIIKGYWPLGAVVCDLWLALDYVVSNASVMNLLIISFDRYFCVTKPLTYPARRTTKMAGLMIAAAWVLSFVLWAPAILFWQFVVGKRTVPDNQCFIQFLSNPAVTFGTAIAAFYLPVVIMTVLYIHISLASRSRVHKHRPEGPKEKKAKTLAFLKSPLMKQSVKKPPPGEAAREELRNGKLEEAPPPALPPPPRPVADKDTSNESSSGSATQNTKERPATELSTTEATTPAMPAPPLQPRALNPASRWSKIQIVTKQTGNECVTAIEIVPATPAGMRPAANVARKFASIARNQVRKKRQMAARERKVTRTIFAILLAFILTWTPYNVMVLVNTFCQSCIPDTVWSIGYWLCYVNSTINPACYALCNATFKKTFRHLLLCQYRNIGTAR
Voltage-gated potassium channel subunit beta-2 (Rattus norvegicus), sequence (P62483 whole entry, looked up): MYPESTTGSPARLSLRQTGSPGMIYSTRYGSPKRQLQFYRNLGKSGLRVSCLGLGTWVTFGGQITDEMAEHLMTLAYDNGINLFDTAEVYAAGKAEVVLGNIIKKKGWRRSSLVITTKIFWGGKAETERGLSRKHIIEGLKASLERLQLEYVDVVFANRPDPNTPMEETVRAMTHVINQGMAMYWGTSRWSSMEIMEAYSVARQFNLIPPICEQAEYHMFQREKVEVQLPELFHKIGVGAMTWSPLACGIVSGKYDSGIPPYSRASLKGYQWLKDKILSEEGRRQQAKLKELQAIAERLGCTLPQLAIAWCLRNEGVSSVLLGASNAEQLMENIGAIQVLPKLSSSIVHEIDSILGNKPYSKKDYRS

As for `CCSc1nc(C)nc2c1oc1ccccc12`, in assay [1], the cell count was 407. The inhibition in assay [1] is 1.9% (inactive); in assay [3] it was -45.2% (inactive); in assay [7], -4.86% (inactive); in assay [8] it was -3.79% (inactive). Further, the inhibition of aggregation in assay [2] was 2.4% (inactive). Besides, the nuclei count is 96.3% in assay [2] and 106% in assay [3]. Further, the figures for the fluorescence slope in assay [4] and in assay [6] were -0.423 (inactive) and 0.00861 (inactive), respectively. Also, the NADPH fluorescence slope in assay [5] is -7.5e-05 (inactive).

With `CC1(C)CC(=O)C2=C(C1)N(Cc1ccco1)C(=O)C2(NC(=O)C1CCCCC1)C(F)(F)F` (centres undefined), the cell count in assay [1] came to 670. Moreover, the inhibition in assay [1] is -2.6% (inactive); in assay [3], -51% (inactive); in assay [7], 16.7% (inactive); in assay [8], 21.1% (inactive). The inhibition of aggregation in assay [2] was 9.8% (inactive). Also, the nuclei count in assay [2] turned out to be 111%; in assay [3], 116%. For the same compound, the fluorescence slope in assay [4] is -0.453 (inactive); in assay [6], 0.00581 (inactive). For the same compound, the NADPH fluorescence slope in assay [5] was -6.1e-05 (inactive).

Consider `CCC(=O)N1CCc2cc(S(=O)(=O)CCC(=O)Nc3nc(C)cs3)ccc21`, for which, in assay [1], the cell count came out at 606. Further, the inhibition in assay [1] was 5.7% (inactive); in assay [3] it was -144% (inactive); in assay [7], 19.2% (inactive); in assay [8], 21.5% (inactive). For the same compound, the inhibition of aggregation in assay [2] was 9.7% (inactive). Also, the nuclei count in assay [2] stood at 95.8%; in assay [3], 158%. Also, the fluorescence slope is -0.439 (inactive) in assay [4] and 0.00524 (inactive) in assay [6]. For the same compound, the NADPH fluorescence slope in assay [5] is 7.6e-05 (inactive).

`CCn1c(=O)n(CC(=O)N(C)Cc2ccccc2)c(=O)c2ccccc21`: in assay [1], the cell count stood at 684. Further, the inhibition in assay [1] is -16.4% (inactive); in assay [3], 65.6% (active); in assay [7], 11.1% (inactive); in assay [8] it was 10.9% (inactive). Moreover, in assay [2], the inhibition of aggregation was 3.2% (inactive). Moreover, the nuclei count in assay [2] stood at 120%; in assay [3], 94.4%. In addition, the fluorescence slope in assay [4] was -0.559 (inactive); in assay [6] it was 0.00592 (inactive). The NADPH fluorescence slope in assay [5] was -2.3e-05 (inactive).

Consider `CS(=O)(=O)Nc1ccc(S(=O)(=O)Nc2nccs2)cc1`, for which the cell count in assay [1] worked out at 418. Besides, the inhibition in assay [1] is 5.4% (inactive); in assay [3] it was -42.5% (inactive); in assay [7], 9.08% (inactive); in assay [8] it was 14.5% (inactive). In assay [2], the inhibition of aggregation is -6.9% (inactive). The nuclei count in assay [2] is 112%; in assay [3] it was 87.9%. Also, the fluorescence slope was -0.399 (inactive) in assay [4] and 0.00758 (inactive) in assay [6]. The NADPH fluorescence slope in assay [5] is 7.8e-05 (inactive).

For the compound `Cc1ccc(S(=O)(=O)N2CCN(C(=O)CN3C(=O)NC4(CCOc5ccccc54)C3=O)CC2)cc1` (centres undefined), the cell count in assay [1] stood at 697. For the same compound, the inhibition in assay [1] was -3.3% (inactive); in assay [3], -38.5% (inactive); in assay [7], -12.9% (inactive); in assay [8], -7.58% (inactive). Also, the inhibition of aggregation in assay [2] was 8.6% (inactive). Moreover, the nuclei count stood at 106% in assay [2] and 112% in assay [3]. The fluorescence slope was -0.44 (inactive) in assay [4] and 0.00414 (inactive) in assay [6]. The NADPH fluorescence slope in assay [5] is -0.000543 (inactive).

For the compound `O=c1c2c(nc3nc(CCc4ccccc4)[nH]n13)CCC2`, the cell count in assay [1] is 344. In addition, the inhibition in assay [1] is 6.7% (inactive); in assay [3] it was -59.4% (inactive); in assay [7], 16.2% (inactive); in assay [8], 19.5% (inactive). Further, the inhibition of aggregation in assay [2] was -5.3% (inactive). The nuclei count in assay [2] came to 97.5%; in assay [3], 105%. The fluorescence slope in assay [4] was -0.527 (inactive); in assay [6] it was 0.00459 (inactive). For the same compound, the NADPH fluorescence slope in assay [5] was -1.7e-05 (inactive).

For the compound `COc1cccc(Nc2c(F)c(F)c(F)c(F)c2C(=O)O)c1`, the cell count in assay [1] is 246. Further, the inhibition in assay [1] is -4% (inactive); in assay [3], -11.9% (inactive); in assay [7], 10.2% (inactive); in assay [8], 11.4% (inactive). For the same compound, in assay [2], the inhibition of aggregation is 9.3% (inactive). Further, the nuclei count in assay [2] was 77.5%; in assay [3] it was 96.6%. Moreover, the results for the fluorescence slope in assay [4] and in assay [6] were -0.587 (inactive) and 0.00658 (inactive), respectively. The NADPH fluorescence slope in assay [5] was -3.3e-05 (inactive).

As for `O=C1NCCCc2c1no[n+]2[O-]`, in assay [1], the cell count stood at 381. The inhibition in assay [1] was 5.3% (inactive); in assay [3], -31.3% (inactive); in assay [7] it was -17.2% (inactive); in assay [8] it was 6.4% (inactive). For the same compound, the inhibition of aggregation in assay [2] was 19.4% (inactive). The nuclei count was 54.8% in assay [2] and 107% in assay [3]. Further, the fluorescence slope in assay [4] is -0.584 (inactive); in assay [6] it was 0.00512 (inactive). Also, the NADPH fluorescence slope in assay [5] is -6.4e-06 (inactive).

Take `N#Cc1c(NC(=O)COC(=O)C2CC3C=CC2C3)oc(-c2ccccc2)c1-c1ccccc1` (centres undefined): the cell count in assay [1] was 282. Also, the inhibition in assay [1] is 18.4% (inactive); in assay [3], -44.1% (inactive); in assay [7], -1.94% (inactive); in assay [8] it was 99% (active). In addition, the inhibition of aggregation in assay [2] is -7.7% (inactive). Also, the results for the nuclei count in assay [2] and in assay [3] were 95.7% and 94.6%, respectively. Also, the fluorescence slope in assay [4] is -0.399 (inactive); in assay [6] it was 0.00531 (inactive). Besides, in assay [5], the NADPH fluorescence slope was -0.000409 (inactive).

For `COCCn1c(NCc2ccc(C)cc2)nc2c1c(=O)[nH]c(=O)n2C`, in assay [1], the cell count is 848. In addition, the inhibition in assay [1] is 6.8% (inactive); in assay [3] it was 9.9% (inactive); in assay [7], 7.9% (inactive); in assay [8] it was 13.3% (inactive). Further, the inhibition of aggregation in assay [2] was 29.4% (inactive). For the same compound, the nuclei count came to 91.9% in assay [2] and 110% in assay [3]. For the same compound, the values for the fluorescence slope in assay [4] and in assay [6] were -0.543 (inactive) and 0.00577 (inactive), respectively. The NADPH fluorescence slope in assay [5] was -2.1e-05 (inactive).

Consider `CC1C(O)=C(c2nc3ccccc3[nH]2)C(=N)N1c1ccccc1` (centres undefined), for which the cell count in assay [1] worked out at 331. The inhibition in assay [1] was 2.2% (inactive); in assay [3], -1.7% (inactive); in assay [7], -3.95% (inactive); in assay [8] it was -41% (inactive). For the same compound, the inhibition of aggregation in assay [2] was -12.9% (inactive). In addition, the values for the nuclei count in assay [2] and in assay [3] were 103% and 104%, respectively. For the same compound, the fluorescence slope in assay [4] is -0.482 (inactive); in assay [6] it was 0.00621 (inactive). Moreover, the NADPH fluorescence slope in assay [5] is -2.5e-05 (inactive).

On to `O=C(NC1CCCc2ccccc21)C1CCN(S(=O)(=O)c2cnc[nH]2)CC1` (centres undefined), for which the cell count in assay [1] was determined as 529. In addition, the inhibition in assay [1] is -10.3% (inactive); in assay [3] it was -6.8% (inactive); in assay [7], 4% (inactive); in assay [8], 19.5% (inactive). In addition, the inhibition of aggregation in assay [2] was -6.4% (inactive). In addition, the nuclei count in assay [2] is 98.8%; in assay [3] it was 111%. Further, the fluorescence slope in assay [4] is -0.566 (inactive); in assay [6] it was 0.00517 (inactive). Further, the NADPH fluorescence slope in assay [5] was -2.6e-05 (inactive).

With `CCOC(=O)c1sc(NC(=O)CSc2nc3c(cc2C#N)CCC3)c(C#N)c1C`, the cell count in assay [1] came to 775. Besides, the inhibition in assay [1] was -6.4% (inactive); in assay [3], -140% (inactive); in assay [7], 18.5% (inactive); in assay [8], 18.8% (inactive). In addition, the inhibition of aggregation in assay [2] is -2.5% (inactive). In addition, the nuclei count in assay [2] is 94.5%; in assay [3], 140%. Moreover, the fluorescence slope was -0.457 (inactive) in assay [4] and 0.00501 (inactive) in assay [6]. For the same compound, the NADPH fluorescence slope in assay [5] is 2.2e-05 (inactive).
